Laboratory results: ChEMBL document CHEMBL4725276, “Strategies towards potent trypanocidal drugs: Application of Rh-catalyzed [2 + 2 + 2] cycloadditions, sulfonyl phthalide annulation and nitroalkene reactions for the synthesis of substituted quinones and their evaluation against Trypanosoma cruzi” (Bioorg Med Chem, 2020)

Key:
[1] = test system: Trypanosoma cruzi; experiment: Trypanocidal activity against Trypanosoma cruzi Y strain bloodstream trypomastigotes isolated from infected Albino Swiss mouse assessed as lysis of parasite in presence of 5 % mouse blood incubated for 24 hrs by Neubauer chamber method; assay type: functional, organism-based
Procedure, shortened: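 Y-strain bloodstream trypomastigotes were isolated from infected mice at peak parasitemia by differential centrifugation and suspended at 10x10⁶ parasites/mL in DMES. They were mixed 1:1 with compound prepared at 2x final (DMSO final ≤0.1%) and incubated 24 h at 4 °C with 5% mouse blood, with benznidazole as control.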

[2] = Cytotoxicity against albino Swiss mouse Peritoneal macrophages in presence of 5 % mouse blood incubated for 24 hrs by PrestoBlue dye based fluorescence assay; assay type: cell-based, Peritoneal macrophage; conditions: read-out: LD50
Procedure, shortened: (§1)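 Primary peritoneal macrophages from Albino Swiss mice, 2.5 x 10⁴ cells/well in RPMI-1640 (pH 7.2, 10% foetal bovine serum, 2 mM glutamine), preincubated 24 h at 37 °C. Treated in fresh supplemented medium for 24 h at 37 °C. PrestoBlue added, 2 h incubation, read at 560 and 590 nm. LC₅₀/24 h is the concentration damaging 50% of cells, from reduction relative to untreated cells.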

[3] = Selectivity index, ratio of LD50 for cytotoxicity against albino Swiss mouse peritoneal macrophages to IC50 for Trypanocidal activity against Trypanosoma cruzi Y strain bloodstream trypomastigotes isolated from infected albino Swiss mouse in presence of 5 % mouse blood; assay type: toxicity; conditions: read-out: Selectivity Index
Procedure, shortened: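 Combines the macrophage LD₅₀/24 h with the trypanocidal IC₅₀/24 h, parasite assay run in 5% mouse blood at 4 °C. Y strain bloodstream trypomastigotes from infected Albino Swiss mice (peak parasitemia, differential centrifugation) were suspended at 10x10⁶/mL in DMES. They were mixed 1:1 with compound at twice the final concentration (DMSO ≤0.1% final) for 24 h. Neubauer chamber counts; IC₅₀ is 50% lysis; mean ± SD of at least three independent experiments.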

[4] = Selectivity index, ratio of LD50 for cytotoxicity against albino Swiss mouse peritoneal macrophages to IC50 for Trypanocidal activity against Trypanosoma cruzi Y strain bloodstream trypomastigotes isolated from infected albino Swiss mouse in absence of mouse blood; assay type: toxicity; conditions: read-out: Selectivity Index
Procedure, shortened: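 Combines the macrophage LD₅₀/24 h with the trypanocidal IC₅₀/24 h, parasite assay run without blood at 37 °C. Y strain bloodstream trypomastigotes were taken from infected Albino Swiss mice at peak parasitemia by differential centrifugation, at 10x10⁶/mL in DMES. They were mixed 1:1 with compound at twice the final concentration (DMSO ≤0.1% final) for 24 h. Neubauer counts; IC₅₀ is 50% lysis.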

[5] = test system: Trypanosoma cruzi; experiment: Trypanocidal activity against Trypanosoma cruzi Y strain bloodstream trypomastigotes isolated from infected Albino Swiss mouse assessed as lysis of parasite in absence of mouse blood incubated for 24 hrs by Neubauer chamber method; assay type: functional, organism-based
Procedure, shortened: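 Bloodstream trypomastigotes (Y strain) were taken from mice at peak parasitemia by differential centrifugation and resuspended at 10x10⁶/mL in DMES. Equal volumes of suspension and compound at twice final concentration (DMSO final ≤0.1%) were incubated 24 h at 37 °C with no blood added, with benznidazole as control.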

[6] = test system: Trypanosoma cruzi; experiment: Potency index, ratio of benznidazole IC50 to compound IC50 for trypanocidal activity against Trypanosoma cruzi Y strain bloodstream trypomastigotes isolated from infected Albino Swiss mouse assessed as lysis of parasite in presence of 5 % mouse blood incubated for 24 hrs by Neubauer chamber method; assay type: functional
[7] = Cytotoxicity against albino Swiss mouse Peritoneal macrophages in absence of mouse blood incubated for 24 hrs in absence of mouse blood by PrestoBlue dye based fluorescence assay; assay type: cell-based, Peritoneal macrophage; conditions: read-out: LD50; procedure, shortened: as §1

Row | SMILES | IC50 [1] [µM] | other results
1 | COc1ccc(-n2cc(-c3ccccc3)c3c2C(=O)c2ccccc2C3=O)cc1 | > 500 | 
2 | COc1ccc(-n2cc(-c3ccc(Cl)cc3)c3c2C(=O)c2ccccc2C3=O)cc1 | > 500 | 
3 | Cc1ccc(-c2cn(-c3cccc(Br)c3)c3c2C(=O)c2ccccc2C3=O)cc1 | > 500 | 
4 | O=C1c2ccccc2C(=O)c2c(-c3ccc(F)cc3)coc21 | > 500 | 
5 | O=C1c2ccccc2C(=O)c2c(-c3ccccc3[N+](=O)[O-])coc21 | > 500 | 
6 | COc1ccc(-n2cc(-c3ccc(C)cc3)c3c2C(=O)c2ccccc2C3=O)cc1 | > 500 | 
7 | COc1ccc(-c2cn(-c3ccc(Cl)cc3)c3c2C(=O)c2ccccc2C3=O)cc1 | > 500 | 
8 | CSc1ccc(-c2coc3c2C(=O)c2ccccc2C3=O)cc1 | > 500 | 
9 | Cc1ccc(-c2cn(-c3ccc(C)cc3)c3c2C(=O)c2ccccc2C3=O)cc1 | > 500 | 
10 | COc1ccc(-c2cn(-c3ccc(OC)cc3)c3c2C(=O)c2ccccc2C3=O)cc1 | > 500 | 
11 | COc1ccc(-c2cn(-c3ccccc3)c3c2C(=O)c2ccccc2C3=O)cc1 | > 500 | 
12 | Cc1ccc(-c2cn(-c3ccc(Br)cc3)c3c2C(=O)c2ccccc2C3=O)cc1 | > 500 | 
13 | O=C1c2ccccc2C(=O)c2c(-c3ccc(Br)cc3)coc21 | > 500 | 
14 | COc1ccc(-n2cc(-c3ccc(F)cc3)c3c2C(=O)c2ccccc2C3=O)cc1 | > 500 | 
15 | COc1ccc(-c2cn(-c3ccc(F)cc3)c3c2C(=O)c2ccccc2C3=O)cc1 | > 500 | 
16 | COc1ccc(-c2coc3c2C(=O)c2ccccc2C3=O)cc1 | > 500 | 
17 | COc1ccc(-n2cc(-c3ccco3)c3c2C(=O)c2ccccc2C3=O)cc1 | > 500 | 
18 | O=C1c2ccccc2C(=O)c2c(-c3cccs3)coc21 | > 500 | 
19 | O=C1c2ccccc2C(=O)c2c1oc1ccccc21 | > 500 | 

Row | SMILES | IC50 [1] [µM] | other results
20 | COC(=O)C1(C(=O)OC)Cc2cc3c(cc2C1)C(=O)C(c1ccccc1OC)=CC3=O | 102 | 
21 | COC(=O)C1(C(=O)OC)Cc2cc3c(c(O)c2C1)C(=O)C=C(OC)C3=O | > 500 | 
22 | COC(=O)C1(C(=O)OC)Cc2cc3c(cc2C1)C(=O)C(c1ccccc1)=CC3=O | 369 | 
23 | Cc1ccc(S(=O)(=O)n2c3ccccc3c3c(-c4ccccc4)c4c(cc32)C(=O)C=CC4=O)cc1 | 122 | 
24 | COC(=O)C1(C(=O)OC)Cc2cc3c(cc2C1)C(=O)C(Cl)=CC3=O | 56.6 | CC50 at 24 h [2]: 5 µM; selectivity ratio [3]: 0.09
25 | CC(=O)CCC1=C(c2ccco2)C(=O)c2ccccc2C1=O | > 500 | 
26 | Cc1cc2oc3c(c2cc1C)C(=O)c1ccccc1C3=O | > 500 | 
27 | COC(=O)C1(C(=O)OC)Cc2c(O)c3c(c(O)c2C1)C(=O)C(OC)=CC3=O | > 500 | 
28 | COC1=CC(=O)c2cc3c(c(-c4ccc5c(c4)OCO5)c2C1=O)COC3=O | > 500 | 
29 | Cc1ccc2oc3c(c2c1)C(=O)c1ccccc1C3=O | > 500 | 
30 | O=C1C=CC(=O)c2c1cc1oc3ccccc3c1c2-c1ccccc1 | 247 | 
31 | COC(=O)C1(C(=O)OC)Cc2cc3c(cc2C1)C(=O)C(N(C)c1ccccc1)=CC3=O | > 500 | 
32 | CCCCc1c2c(c(CCCC)c3c1C(=O)C=CC3=O)CN(S(=O)(=O)c1ccc(C)cc1)C2 | > 500 | 
33 | COC(=O)C1(C(=O)OC)Cc2c(c(-c3ccccc3)c3c(c2-c2ccccc2)C(=O)C=CC3=O)C1 | 2.5 | selectivity ratio [4]: 3.7; IC50 [5]: 0.44 µM; CC50 at 24 h [2]: 1.6 µM; selectivity ratio [3]: 0.6
34 | CCOc1cccc2c3c(oc12)C(=O)c1ccccc1C3=O | > 500 | 
35 | Cc1ccc(S(=O)(=O)N2Cc3cc4c(cc3C2)C(=O)C=CC4=O)cc1 | > 500 | 
36 | CCCCn1cc(-c2ccc(Cl)cc2)c2c1C(=O)c1ccccc1C2=O | > 500 | 
37 | COC(=O)C1(C(=O)OC)Cc2cc3c(cc2C1)C(=O)C(I)=CC3=O | 51.3 | CC50 at 24 h [2]: 1.6 µM; selectivity ratio [3]: 0.03
38 | CC(=O)CCC1=C(c2ccc(F)cc2)C(=O)c2ccccc2C1=O | 114 | CC50 at 24 h [2]: 65.4 µM

Row | SMILES | IC50 [1] [µM] | other results
39 | COC(=O)C1(C(=O)OC)Cc2c(c(-c3ccc(OC)cc3)c3c(c2-c2ccc(OC)cc2)C(=O)C=CC3=O)C1 | 2.3 | selectivity ratio [4]: 13.9; IC50 [5]: 0.14 µM; CC50 at 24 h [2]: 1.9 µM; selectivity ratio [3]: 0.81
40 | O=C1C=CC(=O)c2cc3c(cc21)CCC3 | 49.2 | CC50 at 24 h [2]: 1.7 µM; selectivity ratio [3]: 0.03; Ratio IC50 [6]: 2
41 | COC(=O)C1(C(=O)OC)Cc2c(c(-c3ccc(F)cc3)c3c(c2-c2ccc(F)cc2)C(=O)C=CC3=O)C1 | 3.3 | selectivity ratio [4]: 9.3; IC50 [5]: 0.32 µM; CC50 at 24 h [2]: 3 µM; selectivity ratio [3]: 0.89
42 | O=C1C=CC(=O)c2cc3c(cc21)COC3 | 193 | 
43 | COc1ccc(C2=C(CCC(C)=O)C(=O)c3ccccc3C2=O)cc1 | 109 | CC50 at 24 h [2]: 79 µM; selectivity ratio [3]: 1.38
44 | COC(=O)C1(C(=O)OC)Cc2cc3c(cc2C1)C(=O)C(OC)=CC3=O | > 500 | 
45 | COC(=O)C1(C(=O)OC)Cc2cc3c(cc2C1)C(=O)C(c1ccccc1Br)=CC3=O | 51.5 | CC50 at 24 h [2]: 3.8 µM; selectivity ratio [3]: 0.07
46 | COC(=O)C1(C(=O)OC)Cc2c(C)c3c(c(C)c2C1)C(=O)C=CC3=O | > 500 | 
47 | COC(=O)C1(C(=O)OC)Cc2cc3c(cc2C1)C(=O)C=CC3=O | 51.5 | CC50 at 24 h [2]: 1.6 µM; selectivity ratio [3]: 0.03
48 | COC(=O)C1(C(=O)OC)Cc2cc3c(c(C(=O)O)c2C1)C(=O)C=CC3=O | > 500 | 
49 | COC(=O)C1(C(=O)OC)Cc2cc3c(cc2C1)C(=O)C(C)=C(C)C3=O | > 500 | 
50 | COC(=O)C1(C(=O)OC)Cc2cc3c(c(CO[Si](C)(C)C(C)(C)C)c2C1)C(=O)C=CC3=O | > 500 | 
51 | COC(=O)C1(C(=O)OC)Cc2cc3c(cc2C1)C(=O)C(c1ccc(C(F)(F)F)cc1)=CC3=O | 362 | 
52 | CCCCc1c2c(cc3c1C(=O)C=CC3=O)CC(C(=O)OC)(C(=O)OC)C2 | 64.4 | CC50 at 24 h [2]: 4.2 µM; selectivity ratio [3]: 0.07
53 | COC(=O)C1(C(=O)OC)Cc2cc3c(cc2C1)C(=O)c1ccccc1C3=O | > 500 | 
54 | COC(=O)C1(C(=O)OC)Cc2cc3c(cc2C1)C(=O)C(Br)=CC3=O | 150 | 
55 | COc1ccc2oc3c(c2c1)C(=O)c1ccccc1C3=O | > 500 | 
56 | O=C(Cn1ccnc1[N+](=O)[O-])NCc1ccccc1 [BENZNIDAZOLE] |  | IC50 [5]: 8.8 µM; CC50 at 24 h [7]: > 1000 µM
